Source: ChEMBL document CHEMBL1123103, “Pyrimidinones. 1. 2-Amino-5-halo-6-aryl-4(3H)-pyrimidinones. Interferon-inducing antiviral agents” (1985)
Active and inactive are the calls of the source. The calls are words filed in the database; no cut-off is given here.

Legend:
Semliki Forest virus [1] = test: Effective dose administered intraperitoneally againist Forest virus infected mice; type: functional, organism-based
Summary of the method: (§1)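 Drug was suspended in 0.9% NaCl or in a carboxymethylcellulose/polysorbate 80/benzyl alcohol/NaCl vehicle. Deaths were recorded daily for 6 days, with 24 mice per group. The ED50 is the minimal dose protecting 50% of mice, calculated by probit analysis.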

Semliki Forest virus [2] = test: Effective dose administered subcutaneously against Forest virus infected mice; type: functional, organism-based; summary of the method: as §1
Semliki Forest virus [3] = test: Effective dose administered perorally against Forest virus infected mice; type: functional, organism-based; summary of the method: as §1
Semliki Forest virus [4] = test: Effective dose administered subcutaneously againist Forest virus infected mice; type: functional; settings: sc
Summary of the method: (§2)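 ICR or CD-1 mice of both sexes got one drug dose by the route in the line (ip, po or sc). The drug was a suspension in 0.9% NaCl or in a CMC/polysorbate 80/benzyl alcohol/NaCl vehicle. […] Deaths were recorded daily for 6 days, 24 mice/group. ED50 is the minimal dose protecting 50% of mice, by probit analysis.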

Mus musculus [5] = test: Evaluation for serum interferon response from a single 800 mg/kg intraperitoneal administration in vesicular stomatitis virus on […] cells; Range 10-50 units/mL; type: functional
Summary of the method: (§3)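 Mice got a single ip 800 mg/kg dose. Blood was drawn 3, 6, 8 and 12 h later from five mice per group and pooled. Interferon titer was measured by plaque reduction with vesicular stomatitis virus on L929 cells. Titer is the reciprocal serum dilution cutting plaques by 50% versus untreated cultures. Peak response within 24 h was banded: ≥2000, ~500-1000, ~50-500, ~10-50 U/mL.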

Semliki Forest virus [6] = test: Effective dose administered perorally againist Forest virus infected mice; type: functional; settings: po; summary of the method: as §2
Semliki Forest virus [7] = test: Antiviral activity against Forest virus (SFV); type: functional; summary of the method: as §2
Mus musculus [8] = test: The compound was evaluated for the serum interferon response from a single 800 mg/kg intraperitoneal administration in vesicular stomatitis virus on […] cells; Range 500-1000 units/mL; type: functional; summary of the method: as §3
Human alphaherpesvirus 1 = test: Intraperitoneal administration against herpes simplex virus type-1 (HSV-1) infected mice; type: functional
Summary of the method: (§4)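 ICR or CD-1 mice got drug ip in saline as the total daily dose (mg/kg/day). It was split into doses at -40, -28, -20, -3 and +3 h relative to ip inoculation with 5.6×10^4 pfu HSV-1. Mice were followed for 22 days, 15/group. Protection index = (control mortality − treated mortality)/control mortality; >0.25 counted active. Only the lowest protective dose is recorded.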

Mus musculus [9] = test: Protection index after intraperitoneal administration (50 mg/kg/day) against herpes simplex virus type-1 (HSV-1) infected mice [protection index=(control mortality-treated mortality)/control mortality]; type: functional; summary of the method: as §4
[10] = tested on: Vesicular stomatitis virus; test: Evaluation for serum interferon response from a single 800 mg/kg intraperitoneal administration in vesicular stomatitis virus on […] cells.; type: functional; summary of the method: as §3
Mus musculus [11] = test: The compound was evaluated for the serum interferon response from a single 800 mg/kg intraperitoneal administration in vesicular stomatitis virus on […] cells; range 500-1000 units/mL; type: functional; summary of the method: as §3

Row | Structure (SMILES) | ED50 (Semliki Forest virus [1]) | ED50 (Semliki Forest virus [2]) | ED50 (Semliki Forest virus [3]) | ED50 (Semliki Forest virus [6]) [mg/kg] | ED50 (Semliki Forest virus [7]) [mg/kg] | Protection index (Human alphaherpesvirus 1) | also measured
1 | Nc1nc(O)c(Cl)c(-c2cccc(I)c2)n1 | inactive |  |  |  |  |  | 
2 | Nc1nc(O)c(Cl)c(-c2ccc(OCc3ccccc3)cc2)n1 | inactive |  |  |  |  |  | 
3 | CC(C)(C)c1ccc(-c2nc(N)nc(O)c2Cl)cc1 | inactive | inactive | inactive |  |  |  | 
4 | Cc1ccc(-c2nc(N)nc(O)c2I)cc1 |  |  |  | > 400 | 115 |  | ED50 (Semliki Forest virus [4]): > 400 mg/kg; IFN (Mus musculus [5]): 10 units/mL
5 | Nc1nc(O)c(Br)c(-c2cc(Cl)cc(Cl)c2)n1 |  |  |  | > 400 | 245 |  | ED50 (Semliki Forest virus [4]): > 400 mg/kg; IFN (Mus musculus [5]): 10 units/mL
6 | Nc1nc(O)c(Cl)c(-c2cc(F)ccc2F)n1 |  |  |  | > 400 | 165 |  | IFN (Mus musculus [8]): 500 units/mL
7 | COc1ccc(-c2nc(N)nc(O)c2Br)cc1 |  | inactive | inactive |  | > 400 |  | 
8 | Nc1nc(O)c(Cl)c(-c2cccc(F)c2F)n1 |  |  |  | 200 | 70 | 0.93 | IFN (Mus musculus [8]): 500 units/mL
9 | Nc1nc(O)c(Br)c(-c2ccc3ccccc3n2)n1 | inactive | inactive | inactive |  |  | 0.14 | 
10 | Nc1nc(O)c(Br)c(-c2cccc3ccccc23)n1 |  |  |  | > 400 | 40 | 0 | ED50 (Semliki Forest virus [4]): > 400 mg/kg; IFN (Mus musculus [5]): 10 units/mL
11 | CC(C)(C)c1ccc(-c2nc(N)nc(O)c2Br)cc1 | inactive | inactive | inactive |  |  |  | 
12 | N#Cc1ccc(-c2nc(N)nc(O)c2I)cc1 | inactive |  |  |  |  | 0 | 
13 | Nc1cccc(-c2nc(N)nc(O)c2Br)c1 | inactive |  |  |  |  |  | 
14 | Nc1nc(O)c(Br)c(-c2c(F)cc(F)cc2F)n1 | inactive |  |  |  |  | 0 | 
15 | Nc1nc(O)c(Br)c(-c2ccncc2)n1 |  | inactive | inactive |  | > 400 | 0 | 
16 | Nc1nc(O)c(I)c(-c2ccoc2)n1 |  | inactive | inactive |  | > 400 |  | 
17 | COc1cccc(-c2nc(N)nc(O)c2I)c1OC | inactive |  |  |  |  |  | 
18 | Nc1nc(O)c(Br)c(-c2ccc(-c3ccccc3)cc2)n1 | inactive | inactive | inactive |  |  |  | 
19 | CCCOc1cccc(-c2nc(N)nc(O)c2Cl)c1 |  |  |  | > 400 | 40 | 0.13 | IFN (Mus musculus [5]): 10 units/mL
20 | Cc1ccc(-c2nc(N)nc(O)c2Br)cc1 |  |  |  |  | 200 |  | IFN (Mus musculus [5]): 10 units/mL
21 | Nc1nc(O)c(Br)c(-c2ccc(Cl)cc2)n1 |  |  |  | > 400 | 100 |  | ED50 (Semliki Forest virus [4]): > 400 mg/kg; IFN (Mus musculus [5]): 10 units/mL
22 | Nc1nc(O)c(Cl)c(-c2ccccc2F)n1 |  |  |  | 105 | 105 |  | ED50 (Semliki Forest virus [4]): 115 mg/kg; Protection index (Mus musculus [9]): 0.69; IFN [10]: >=2000 ml
23 | Nc1nc(O)c(Br)c(-c2c(F)ccc(F)c2F)n1 | inactive |  |  |  |  | 0 | 
24 | COc1cccc(-c2nc(N)nc(O)c2Br)c1OC | inactive |  |  |  |  |  | 
25 | Nc1nc(O)c(Br)c(-c2ccc(F)cc2)n1 |  |  |  | > 400 | 160 | 0.46 | ED50 (Semliki Forest virus [4]): > 400 mg/kg; IFN (Mus musculus [8]): 500 units/mL
26 | Nc1nc(O)c(Br)c(-c2ccc(O)cc2)n1 |  | inactive | inactive |  | > 400 |  | 
27 | Nc1nc(O)c(I)c(-c2cccc(Cl)c2)n1 |  |  |  | > 400 | 35 | 0.65 | ED50 (Semliki Forest virus [4]): 250 mg/kg; IFN (Mus musculus [8]): 500 units/mL
28 | Nc1nc(O)c(Cl)c(-c2ccc3ccccc3n2)n1 | inactive | inactive | inactive |  |  | 0.07 | 
29 | Nc1nc(O)c(I)c(-c2ccccc2F)n1 |  |  |  | > 400 | 105 |  | ED50 (Semliki Forest virus [4]): > 400 mg/kg; IFN (Mus musculus [11]): 500 units/mL; Protection index (Mus musculus [9]): 0.67
